Laboratory results published in ChEMBL document CHEMBL1759839, “Synthesis, biopharmaceutical characterization, antimicrobial and antioxidant activities of 1-(4'-O-β-D-glucopyranosyloxy-2'-hydroxyphenyl)-3-aryl-propane-1,3-diones” (2011).
≈ marks a conversion by molar mass, not a printed value.

What was measured:
Type in all cases: functional
[1] = system: Nakaseomyces glabratus; experiment: Antifungal activity against Candida glabrata ATCC 36583 after 48 hrs; details: ATCC 36583, 48 h
Method in brief: (§1)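 Yeasts grown on Sabouraud dextrose agar, then in Sabouraud liquid medium at 36 °C overnight. Inoculum diluted in MOPS-buffered RPMI-1640 with L-glutamine, pH 7, to 2.5 × 10³ cfu/mL final. Twofold dilutions were made from a 20 mg/mL DMSO stock, with fluconazole as reference and DMSO at most 12.5% final. Incubated at 36 °C, humid, and read visually at 48 h. MIC was the lowest concentration giving no visible turbidity.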

[2] = system: Candida albicans; experiment: Antifungal activity against Candida albicans ATCC 10231 after 48 hrs; details: ATCC 10231, 48 h; method in brief: as §1
[3] = system: Pseudomonas aeruginosa; experiment: Antibacterial activity against Pseudomonas aeruginosa ATCC 27853 after 24 hrs; details: ATCC 27853, 24 h
Method in brief: (§2)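 Twofold broth dilution MIC in Mueller-Hinton broth, pH 6.9, inoculum (1-2) × 10³ cells/mL. Compounds and ampicillin trihydrate were dissolved in DMSO at 20 mg/mL stock and serially diluted from 20 down to 0.005. […] Plates incubated at 36 °C with a humid chamber and read visually after 24 h. MIC was the lowest concentration with no visible turbidity.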

[4] = system: Radical scavenging activity; experiment: Antioxidant activity assessed as DPPH free radical scavenging activity after 20 mins by spectrophotometric analysis; parameters: concentration or dose not given beside the values
Method in brief: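 Reduction of methanolic DPPH radical, with absorbance recorded at 516 nm and run in triplicate. Percent scavenging was calculated from the initial and final absorbance of each solution.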

[5] = system: Staphylococcus aureus; experiment: Antibacterial activity against Staphylococcus aureus ATCC 25923 after 24 hrs; details: ATCC 25923, 24 h; method in brief: as §2
[6] = system: Escherichia coli; experiment: Antibacterial activity against Escherichia coli ATCC […] after 24 hrs; method in brief: as §2
[7] = system: Escherichia coli; experiment: Antibacterial activity against Escherichia coli ATCC […]; method in brief: as §2
[8] = system: Bacillus subtilis; experiment: Antibacterial activity against Bacillus subtilis ATCC 6633 after 24 hrs; details: ATCC 6633, 24 h; method in brief: as §2

| SMILES | MIC [1] | MIC [2] | MIC [3] | Activity [4] | MIC [5] | MIC [6] | MIC [7] | MIC [8] |
| --- | --- | --- | --- | --- | --- | --- | --- | --- |
| OC(Cn1cncn1)(Cn1cncn1)c1ccc(F)cc1F [FLUCONAZOLE] | 10 µg/mL (≈ 32.7 µM) | 10 µg/mL (≈ 32.7 µM) |  |  |  |  |  |  |
| COc1ccc(C(=O)CC(=O)c2ccc(O[C@@H]3O[C@H](CO)[C@@H](O)[C@H](O)[C@H]3O)cc2O)cc1 | 2500 µg/mL (≈ 5580 µM) | 1250 µg/mL (≈ 2790 µM) | 30 µg/mL (≈ 66.9 µM) | 73.5% | 2500 µg/mL (≈ 5580 µM) | 5000 µg/mL (≈ 11200 µM) | 5000 µg/mL (≈ 11200 µM) | 2500 µg/mL (≈ 5580 µM) |
| Cc1cccc(C(=O)CC(=O)c2ccc(O[C@@H]3O[C@H](CO)[C@@H](O)[C@H](O)[C@H]3O)cc2O)c1 | 10000 µg/mL (≈ 23100 µM) | 2500 µg/mL (≈ 5780 µM) | 10000 µg/mL (≈ 23100 µM) | 79.5% | 20 µg/mL (≈ 46.3 µM) | 5000 µg/mL (≈ 11600 µM) |  | 2500 µg/mL (≈ 5780 µM) |
| O=C(CC(=O)c1ccc(O[C@@H]2O[C@H](CO)[C@@H](O)[C@H](O)[C@H]2O)cc1O)c1ccc(Cl)cc1 | 5000 µg/mL (≈ 11000 µM) | 150 µg/mL (≈ 331 µM) | 20 µg/mL (≈ 44.2 µM) | 84.3% | 150 µg/mL (≈ 331 µM) | 70 µg/mL (≈ 155 µM) |  | 300 µg/mL (≈ 662 µM) |
| O=C(CC(=O)c1ccccc1Cl)c1ccc(O[C@@H]2O[C@H](CO)[C@@H](O)[C@H](O)[C@H]2O)cc1O | 5000 µg/mL (≈ 11000 µM) | 5000 µg/mL (≈ 11000 µM) | 20 µg/mL (≈ 44.2 µM) | 89.1% | 150 µg/mL (≈ 331 µM) | 20 µg/mL (≈ 44.2 µM) |  | 1250 µg/mL (≈ 2760 µM) |
| Cc1ccc(C(=O)CC(=O)c2ccc(O[C@@H]3O[C@H](CO)[C@@H](O)[C@H](O)[C@H]3O)cc2O)cc1 | 5000 µg/mL (≈ 11600 µM) | 5000 µg/mL (≈ 11600 µM) | 5000 µg/mL (≈ 11600 µM) | 82% | 625 µg/mL (≈ 1450 µM) | 5000 µg/mL (≈ 11600 µM) |  | 2500 µg/mL (≈ 5780 µM) |
| O=C(CC(=O)c1ccc(O[C@@H]2O[C@H](CO)[C@@H](O)[C@H](O)[C@H]2O)cc1O)c1ccccc1 | 2500 µg/mL (≈ 5980 µM) | 2500 µg/mL (≈ 5980 µM) | 150 µg/mL (≈ 359 µM) | 81.2% | 300 µg/mL (≈ 717 µM) | 1250 µg/mL (≈ 2990 µM) |  | 150 µg/mL (≈ 359 µM) |
| O=C(CC(=O)c1ccc(O[C@@H]2O[C@H](CO)[C@@H](O)[C@H](O)[C@H]2O)cc1O)c1cccc(Cl)c1 | 10000 µg/mL (≈ 22100 µM) | 10000 µg/mL (≈ 22100 µM) | 1250 µg/mL (≈ 2760 µM) | 83.5% | 150 µg/mL (≈ 331 µM) | 20 µg/mL (≈ 44.2 µM) |  | 625 µg/mL (≈ 1380 µM) |
| COc1cccc(C(=O)CC(=O)c2ccc(O[C@@H]3O[C@H](CO)[C@@H](O)[C@H](O)[C@H]3O)cc2O)c1 | 5000 µg/mL (≈ 11200 µM) | 10000 µg/mL (≈ 22300 µM) | 5000 µg/mL (≈ 11200 µM) | 77.3% | 625 µg/mL (≈ 1390 µM) | 2500 µg/mL (≈ 5580 µM) |  | 150 µg/mL (≈ 335 µM) |
| CC1(C)S[C@@H]2[C@H](NC(=O)[C@H](N)c3ccccc3)C(=O)N2[C@H]1C(=O)O [AMPICILLIN] |  |  | 5 µg/mL (≈ 14.3 µM) |  | 19 µg/mL (≈ 54.4 µM) | 10 µg/mL (≈ 28.6 µM) |  | 5 µg/mL (≈ 14.3 µM) |
| O=C1O[C@H]([C@@H](O)CO)C(O)=C1O |  |  |  | 98% |  |  |  |  |
